Here are results for 22 compounds from ChEMBL document CHEMBL1135792, “Inhibition of the antibacterial target UDP-(3-O-acyl)-N-acetylglucosamine deacetylase (LpxC): isoxazoline zinc amidase inhibitors bearing diverse metal binding groups” (J Med Chem, 2002).

In general, IC50 refers to the concentration that gives 50% inhibition. Lower therefore signals greater potency. A word on the Ki: it is a measure of affinity in units of concentration, obtained from inhibition or displacement. In general, MIC refers to the least concentration at which growth counts as inhibited. Low readings indicate inhibition by little substance, high ones a need for much substance.

Converted amounts (≈) assume the structure as drawn. Bounds are passed on as bounds.

For assay [1], the system named is Escherichia coli. Nature of the assay: Inhibition of EnvAl Escherichia coli growth in vitro. In kind it is functional.
Assay [2] relates to Escherichia coli. Briefly: Inhibition of Escherichia coli growth in vitro. The class given is functional.
Assay [3] has as its target T1, UDP-3-O-acyl-N-acetylglucosamine deacetylase (Escherichia coli K-12, UniProt P0A725).
T1 sequence (P0A725 whole entry): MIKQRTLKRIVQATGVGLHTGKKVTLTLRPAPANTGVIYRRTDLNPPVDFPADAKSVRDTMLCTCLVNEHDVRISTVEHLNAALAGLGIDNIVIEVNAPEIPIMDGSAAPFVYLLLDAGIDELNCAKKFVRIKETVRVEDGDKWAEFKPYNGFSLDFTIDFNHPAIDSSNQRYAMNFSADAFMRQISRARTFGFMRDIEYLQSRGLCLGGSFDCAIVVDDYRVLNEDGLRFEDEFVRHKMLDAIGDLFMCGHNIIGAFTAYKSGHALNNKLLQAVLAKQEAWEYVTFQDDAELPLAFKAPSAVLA
Nature of the assay: Inhibition of Escherichia coli LpxC(UDP-3-O-[R-3-hydroxymyristoyl]-GlcNAc deacetylase. In a few lines: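 Purified E. coli LpxC (2.5 nM) preincubated 30 min on ice with inhibitor (0.1-500 µg/mL) and 1 mg/mL BSA. Stopped with NaOH, substrate and product separated by PEI-cellulose TLC, phosphorimaged. IC50 from eq 1.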

The subject of assay [4] is Escherichia coli. Nature of the assay: Inhibition of Escherichia coli LpxC in a second order rate constant. In a few lines: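 Purified E. coli LpxC (100 µM) preincubated at 30 °C with inhibitor (0-0.8 mM) in 100 mM bis-Tris pH 7, 12% DMF. Aliquots taken over time, diluted 10-fold into 27 mM UDP-GlcNAc, bis-Tris pH 7, 30 °C. UDP-GlcN read by fluorescamine (ex 395/em 485 nm). Pseudo-first-order kobs fit to exponential decay, then plotted against inhibitor concentration and fit by eq 2.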

In assay [5] the test system is Escherichia coli. Briefly: Inhibitory activity measured against Escherichia coli. The class given is functional.
For assay [6], the system named is Escherichia coli. Nature of the assay: Antibacterial activity against EnvA1 Escherichia coli. In kind it is functional.
Assay [7] concerns Escherichia coli. Briefly: Antibacterial activity against Escherichia coli.

Take `COc1ccc(C2=NOC(S(N)(=O)=O)C2)cc1` (centres undefined): the zone diameter with Escherichia coli [1] and with Escherichia coli [2] was less than 6 mm in each case. In addition, the IC50 in assay [3] is more than 1200 µM.
In the case of `COc1ccc(C2=NOC(C(=O)CS)C2)cc1` (racemic), the zone diameter in the assay on Escherichia coli [1] and in the assay on Escherichia coli [2] was less than 6 mm in each case. In assay [3], inhibition was half-maximal at 27 µM (IC50).
Regarding `COc1ccc(C2=NOC([C@H]3CS3)C2)cc1` (some centres undefined), the zone diameter in the assay on Escherichia coli [1] and in the assay on Escherichia coli [2] was less than 6 mm throughout. In the assay on Escherichia coli [4], this compound had a Ki of 800 µM.
As for `COc1ccc(C2=NOC(C(=O)O)C2)cc1` (racemic), the zone diameter in the assay with Escherichia coli [1] and with Escherichia coli [2] was less than 6 mm in each case. In assay [3], the IC50 is more than 450 µM.
Regarding `COc1ccc(C2=NOC(CS)C2)cc1` (racemic), the zone diameter in the assay on Escherichia coli [1] and with Escherichia coli [2] was less than 6 mm each time. This compound also yielded an IC50 in assay [3] of 22 µM.
On to `COc1ccc(C2=NOC(C(=O)CSC(C)=O)C2)cc1` (racemic), for which the zone diameter in the assay with Escherichia coli [1] and in the assay on Escherichia coli [2] was less than 6 mm each time. In addition, the concentration for half-maximal inhibition (IC50) in assay [3] came out at 12 µM.
Consider `COc1ccc(C2=NO[C@H](C(=O)NO)C2)cc1`, for which the results for the zone diameter with Escherichia coli [1] and in the assay on Escherichia coli [5] were 26 mm and less than 6 mm, respectively. In addition, in the assay with Escherichia coli [6], it took 3.9 µg/mL (≈ 16.5 µM) to inhibit growth (MIC). In addition, in assay [3], the IC50 was 4.37 µM.
On to `COc1ccc(C2=NOC([C@@H]3CS3)C2)cc1` (some centres undefined), for which the zone diameter in the assay on Escherichia coli [1] and in the assay with Escherichia coli [2] was less than 6 mm in each case. For the same compound, in the assay on Escherichia coli [4], the Ki is 300 µM.
As to `COc1ccc(C2=NOC(C(=O)NO)C2)cc1` (racemic), the zone diameter in the assay with Escherichia coli [1] is 21 mm; with Escherichia coli [2], less than 6 mm. This compound had an IC50 in assay [3] of 13 µM.
For `COc1ccc(C2=NOC(C(=O)Nc3ccccn3)C2)cc1` (racemic), the zone diameter in the assay with Escherichia coli [1] and with Escherichia coli [2] was less than 6 mm throughout. Also, the IC50 in assay [3] was more than 336 µM.
Regarding `COc1ccc(C2=NOC(P(C)(=O)O)C2)cc1` (racemic), the zone diameter in the assay on Escherichia coli [1] and in the assay with Escherichia coli [2] was less than 6 mm in each case. Moreover, it took 170 µM to reach half-maximal inhibition in assay [3] (IC50).
Regarding `COc1ccc(C2=NOC(P(=O)(O)O)C2)cc1` (racemic), the zone diameter in the assay with Escherichia coli [1] and in the assay with Escherichia coli [2] was less than 6 mm throughout. The same compound had an IC50 in assay [3] of 4 µM.
On to `COc1ccc(C2=NOC(C(=O)NNC=O)C2)cc1` (racemic), for which the zone diameter in the assay with Escherichia coli [1] and in the assay with Escherichia coli [2] was less than 6 mm in each case. For the same compound, in assay [3], the IC50 stood at 400 µM.
As to `COc1ccc(C2=NO[C@@H](C(=O)NO)C2)cc1`, the zone diameter in the assay on Escherichia coli [1] and in the assay on Escherichia coli [2] was less than 6 mm in each case.
Turning to `COc1ccc(C2=NOC(S(C)(=O)=O)C2)cc1` (racemic), the zone diameter with Escherichia coli [1] and in the assay with Escherichia coli [2] was less than 6 mm each time. Moreover, in assay [3], the IC50 was more than 392 µM.
For the compound `CO[C@H]1/C=C/O[C@@]2(C)Oc3c(C)c(O)c4c(O)c(c(/C=N/N5CCN(C)CC5)c(O)c4c3C2=O)NC(=O)/C(C)=C\C=C\[C@H](C)[C@H](O)[C@@H](C)[C@@H](O)[C@@H](C)[C@H](OC(C)=O)[C@@H]1C` [RIFAMPIN], in the assay on Escherichia coli [7], the MIC came out at 2 µg/mL (≈ 2.43 µM).
For the compound `COc1ccc(C2=NOC(C(=O)Nc3nccs3)C2)cc1` (racemic), the zone diameter with Escherichia coli [1] and in the assay on Escherichia coli [2] was less than 6 mm in each case. This compound also returned an IC50 in assay [3] of more than 392 µM.
Turning to `COc1ccc(C2=NOC(C(=O)NN)C2)cc1` (racemic), the zone diameter with Escherichia coli [1] and in the assay on Escherichia coli [2] was less than 6 mm in each case. Further, the concentration for half-maximal inhibition (IC50) in assay [3] was more than 425 µM.
In the case of `COc1ccc(C2=N[C@@H](C(=O)NO)CO2)cc1`, the zone diameter with Escherichia coli [1] is 24 mm; with Escherichia coli [2], 11 mm. This compound also returned an IC50 in assay [3] of 3 µM.
The like results for `COc1ccc(C2=NO[C@@H]([C@@H](O)CS)C2)cc1` (relative stereo) were, in that order, less than 6 mm, less than 6 mm and more than 400 µM.
The like results for `COc1ccc(C2=NO[C@@H]([C@H](O)CS)C2)cc1` (relative stereo) were, in that order, less than 6 mm, less than 6 mm and more than 400 µM.
For `COc1ccc(C2=NOC(C(=O)NCO)C2)cc1` (racemic) the same measures were less than 6 mm, less than 6 mm and more than 400 µM.
